Experimental data pooled from the literature.
ADORA2B: Adenosine receptor A2b (ADORA2B, Homo sapiens, UniProt P29275)
CFTR: Cystic fibrosis transmembrane conductance regulator (CFTR, Homo sapiens, UniProt P13569)
PKN3: Serine/threonine-protein kinase N3 (PKN3, Homo sapiens, UniProt Q6P5Z2)
PTGER2: Prostaglandin E2 receptor EP2 subtype (PTGER2, Homo sapiens, UniProt P43116)

| SMILES | target | test | setting | inhibition |
| --- | --- | --- | --- | --- |
| CC(C)OC(=O)NC(C)(C)c1csc(-c2ccc(F)cc2)n1 | N-terminal Xaa-Pro-Lys N-methyltransferase 1 (Homo sapiens, UniProt Q9BV86) | enzyme activity, inhibitor, fluorescence | 100 µM | < 50% |
| C=CN1CCCn2c1nc1c2c(=O)n(C)c(=O)n1C | ADORA2B | ligand displacement, radioligand | 10 µM, cell membranes | 1% |
| CC(=NNC(=O)C(=O)Nc1ccc2ccccc2c1)c1cc(Br)c(O)c(Br)c1O | CFTR | ion current, inhibitor | 50 µM | 95% |
| Oc1cccc(Nc2nc(-c3ccc(F)cc3F)cs2)c1 | ADORA2B | cell-free assay | 10 µM | -11.9% |
| CC(=NNC(=O)CNc1ccc2ccccc2c1)c1cc(Br)c(O)c(Br)c1O | CFTR | ion current, inhibitor | 50 µM | 81% |
| Cn1cnc(Br)c1C1=CN(c2ncnc3[nH]cnc23)CCS1 | PKN3 | enzyme activity, inhibitor, radiometric | 2 µM | 88.3% |
| CCCCN1CCCn2c1nc1c2c(=O)n(C)c(=O)n1C | ADORA2B | ligand displacement, radioligand | 10 µM, cell membranes | 3% |
| O=C(CNc1ccc(Cl)cc1)NN=Cc1cc(Br)c(O)c(Br)c1 | CFTR | ion current, inhibitor | 50 µM | 95% |
| CCOC(=O)C1=C(C)NC(c2ccccc2)=C(C(=O)OCc2ccccc2)C1C#Cc1ccccc1 (stereo not shown) | Adenosine receptor A1 (Mus musculus, UniProt Q60612) | ligand displacement, radioligand | 10 µM, cell membranes | 0% |
| CCCC(C)N1CCCn2c1nc1c2c(=O)n(C)c(=O)n1C (stereo not shown) | ADORA2B | ligand displacement, radioligand | 10 µM, cell membranes | 0% |
| COc1cc(NC(C)=O)c(Cl)cc1C(=O)Nc1nccs1 | PTGER2 | cell-free assay | 10 µM | 36.3% |
| CC(C)N1CCCn2c1nc1c2c(=O)n(C)c(=O)n1C | ADORA2B | ligand displacement, radioligand | 10 µM, cell membranes | -4% |
| O=C(c1ccc(Cl)cc1)N(Cc1ccccc1)C1CCCCC1 | PTGER2 | cell-free assay | 10 µM | 14.3% |
| CCN(c1cc(C#CCN2CCOCC2)cc(C(=O)NCc2c(C)cc(C)[nH]c2=O)c1C)[C@H]1CC[C@H](N(C)CCOC)CC1 | Histone-lysine N-methyltransferase NSD2 (NSD2, Homo sapiens, UniProt O96028) | enzyme activity, inhibitor | 1 µM | 26% |
| Cn1cncc1C1=CN(c2ncnc3[nH]cnc23)CCS1 | PKN3 | enzyme activity, inhibitor, radiometric | 2 µM | 80.4% |
| CN(C)C1CCN(CC#Cc2nn(C3CCCC3)c3nc(NCc4ccccc4)ncc23)C1 (stereo not shown) | RAF proto-oncogene serine/threonine-protein kinase (RAF1, Homo sapiens, UniProt P04049, Y340D/Y341D) | enzyme activity, inhibitor, FRET | 0.1 µM | -5% |
| COCCOc1ccc(N2CCN(CCn3ncc4c3nc(N)n3nc(-c5ccco5)nc43)CC2)cc1 | ADORA2B | ligand displacement, radioligand | 10 µM, cell membranes | 25% |
| O=C(CNc1ccc(Cl)cc1)NN=Cc1cc(Br)c(O)c(Br)c1O | CFTR | ion current, inhibitor | 50 µM | 91% |
| CC(C)CCCC(C)N1CCCn2c1nc1c2c(=O)n(C)c(=O)n1C (stereo not shown) | ADORA2B | ligand displacement, radioligand | 10 µM, cell membranes | 0% |
| CC(/C=C/C(=O)NO)=C\[C@@H](C)C(=O)c1ccc(N(C)C)cc1 | Histone deacetylase 11 (HDAC11, Homo sapiens, UniProt Q96DB2) | enzyme activity, inhibitor, fluorescence | 20 µM | < 50% |
| CCCCCC(C)N1CCCn2c1nc1c2c(=O)n(C)c(=O)n1C (stereo not shown) | ADORA2B | ligand displacement, radioligand | 10 µM, cell membranes | -3% |
| CC(=NNC(=O)CNc1ccc2ccccc2c1)c1cc(Br)c(O)c(Br)c1 | CFTR | ion current, inhibitor | 50 µM | 100% |
